According to ChEMBL document CHEMBL1133181, “A novel approach for the virtual screening and rational design of anticancer compounds” (J Med Chem, 2000):
Converted amounts (≈) assume the structure as drawn.

Legend:
[1] = Antitumor activity to reduce proliferation of human T-lymphocyte CEM/0 cells by 50%; assay type: functional, cell-based
How it was run: (§1)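 CEM or Molt4/C8 cells were seeded into 96-well wells with test compound and grown for 72 h at 37 °C in a humidified, CO2-controlled atmosphere. Cells were then counted with a Coulter counter. IC50 is the compound concentration that reduced the number of living cells by 50%.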

[2] = Antitumor activity to reduce proliferation of human T-lymphocyte Molt4/C8 cells by 50%; assay type: functional, cell-based; settings: molt-4; how it was run: as §1
L1210 [3] = experiment: Antitumor activity to reduce proliferation of murine leukemia L1210/0 cells by 50%; assay type: functional, cell-based, Mus musculus
How it was run: (§2)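 L1210 murine leukemia cells were incubated in 96-well microtiter wells with test compound for 48 h at 37 °C under humidified, CO2-controlled conditions. Cell numbers were then counted with a Coulter counter. IC50 was taken as the concentration giving a 50% reduction in living cell count.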

[4] = Concentration required to reduce proliferation of human T-lymphocyte CEM/0 cells by 50%; assay type: functional, cell-based; how it was run: as §1
[5] = Concentration required to reduce proliferation of human T-lymphocyte Molt4/C8 cells by 50%; assay type: functional, cell-based; settings: molt-4; how it was run: as §1
L1210 [6] = experiment: Concentration required to reduce proliferation of murine leukemia L1210/0 cells by 50%; assay type: functional, cell-based, Mus musculus; how it was run: as §2

O=c1ccn(CC2CCCC2CO)c(=O)[nH]1 (configuration not stated)
IC50 [1]: > 200 µg/mL
IC50 [2]: > 200 µg/mL
IC50 (L1210 [3]): > 200 µg/mL

OCC1CCCC1Cn1cnc2c(O)ncnc21 (cis isomer)
IC50 [4]: > 200 µg/mL
IC50 [5]: > 200 µg/mL
IC50 (L1210 [6]): > 200 µg/mL

O=c1[nH]c(=O)n(CC2CCCC2CO)cc1I (cis isomer)
IC50 [1]: 117 µg/mL (≈ 334 µM)
IC50 [2]: 108 µg/mL (≈ 308 µM)
IC50 (L1210 [3]): 71.1 µg/mL (≈ 203 µM)

OCC1CCCC1n1cnc2c(Cl)ncnc21 (cis isomer)
IC50 [1]: 61 µg/mL (≈ 241 µM)
IC50 [2]: 49.9 µg/mL (≈ 197 µM)
IC50 (L1210 [3]): 62.8 µg/mL (≈ 249 µM)

Nc1ncnc2c1ncn2C1CCCC1CO (cis isomer)
IC50 [1]: > 200 µg/mL
IC50 (L1210 [3]): > 200 µg/mL

OCC1CCCC1Cn1cnc2c(Cl)ncnc21 (cis isomer)
IC50 [1]: 16 µg/mL (≈ 60 µM)
IC50 [2]: 6.54 µg/mL (≈ 24.5 µM)
IC50 (L1210 [3]): 14 µg/mL (≈ 52.5 µM)

O=c1[nH]c(=O)n(C2CCCC2CO)cc1I (stereo in doubt; 4a)
IC50 [1]: 57.4 µg/mL (≈ 171 µM)
IC50 [2]: 77.4 µg/mL (≈ 230 µM)
IC50 (L1210 [3]): 52.3 µg/mL (≈ 156 µM)

Nc1ncnc2c1ncn2CC1CCCC1CO (stereo in doubt; 7c)
IC50 [1]: 108 µg/mL (≈ 437 µM)
IC50 [2]: 100 µg/mL (≈ 404 µM)
IC50 (L1210 [3]): 102 µg/mL (≈ 412 µM)

OCC1CCCC1n1cnc2c(O)ncnc21 (trans isomer)
IC50 [4]: > 200 µg/mL
IC50 [5]: > 200 µg/mL
IC50 (L1210 [6]): > 200 µg/mL

O=c1[nH]c(=O)n(CC2CCCC2CO)cc1I (trans isomer)
IC50 [1]: 131 µg/mL (≈ 374 µM)
IC50 [2]: 158 µg/mL (≈ 451 µM)
IC50 (L1210 [3]): 65.8 µg/mL (≈ 188 µM)

OCC1CCCC1n1cnc2c(Cl)ncnc21 (trans isomer)
IC50 [1]: 19 µg/mL (≈ 75.2 µM)
IC50 [2]: 39.2 µg/mL (≈ 155 µM)
IC50 (L1210 [3]): 56.1 µg/mL (≈ 222 µM)

O=c1ccn(C2CCCC2CO)c(=O)[nH]1 (trans isomer)
IC50 [1]: > 200 µg/mL
IC50 [2]: > 200 µg/mL
IC50 (L1210 [3]): > 200 µg/mL

Nc1ncnc2c1ncn2C1CCCC1CO (trans isomer)
IC50 [1]: 180 µg/mL (≈ 772 µM)
IC50 [2]: > 200 µg/mL
IC50 (L1210 [3]): 179 µg/mL (≈ 767 µM)

O=c1[nH]c(=O)n(C2CCCC2CO)cc1I (trans isomer)
IC50 [1]: > 200 µg/mL
IC50 [2]: > 200 µg/mL
IC50 (L1210 [3]): > 200 µg/mL

Nc1ncnc2c1ncn2CC1CCCC1CO (trans isomer)
IC50 [1]: > 200 µg/mL
IC50 [2]: > 200 µg/mL
IC50 (L1210 [3]): > 200 µg/mL

OCC1CCCC1Cn1cnc2c(Cl)ncnc21 (trans isomer)
IC50 [1]: 15 µg/mL (≈ 56.2 µM)
IC50 [2]: 22.3 µg/mL (≈ 83.6 µM)
IC50 (L1210 [3]): 48.7 µg/mL (≈ 183 µM)
